# Experimental data taken from ChEMBL document CHEMBL1129612, “New low-density lipoprotein receptor upregulators acting via a novel mechanism” (J Med Chem, 1996).
# Tested on: HepG2
# Assay: Compound was tested in vitro for up-regulation of low density lipoprotein (LDL) receptor in human hepatocytes (HepG2 cells) at a concentration 3 uM
# Assay type: functional
# Method in brief: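 HepG2 cells (passage ≤10, DMEM with FCS, 5% CO2, 37 °C) plated at 10 000 cells/well and grown 3 days to 80% confluence. Compound at 3 µM added in DMEM with 1% BSA for 24 h. Cell-surface LDL receptors measured by fluorescence immunoassay: MAC-C7 antibody, then alkaline phosphatase-conjugated anti-mouse IgG, substrate ATTAPHOS. Cell number read by propidium iodide. Five replicates, mean % increase.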
row,SMILES,Activity [%]
1,Cc1ccc(NC(=O)CCC2CCCCC2)cc1C(=O)Nc1ccc(O)cc1,60
2,Cc1ccc(NC(=O)CCC2CCCCC2)cc1-c1nc2cc(O)ccc2[nH]1,134
3,Cc1ccc(NC(=O)CCC2CCCCC2)cc1NC(=O)c1ccccc1,50
4,Cc1ccc(NC(=O)NCC2CCCCC2)cc1NC(=O)c1ccc(O)cc1,10
5,Cc1ccc(NC(=O)CCC2CCCCC2)cc1NC(=O)c1ccc2c(c1)OCO2,111
6,Cc1ccc(NC(=O)CCC2CCCCC2)cc1NC(=O)c1ccncc1,-5
7,Cc1ccc(C(=O)CCCC2CCCCC2)cc1NC(=O)c1cccnc1,111
8,Cc1ccc(NC(=O)CCC2CCCCC2)cc1NC(=O)c1ccc([N+](=O)[O-])cc1,11
9,Cc1ccc(NC(=O)CC2CCCCC2)cc1NC(=O)c1ccc(O)cc1,3
10,CC[C@H](C)C(=O)O[C@H]1C[C@@H](C)C=C2C=C[C@H](C)[C@H](CC[C@@H]3C[C@@H](O)CC(=O)O3)[C@H]21 [LOVASTATIN],70
11,Cc1ccc(NC(=O)CCN2CCCCC2)cc1NC(=O)c1ccc(O)cc1,-2
12,CC(=O)Oc1ccc(C(=O)Nc2cc(NC(=O)CCC3CCCCC3)ccc2C)cc1,82
13,CC(=O)Oc1ccc(C(=O)Nc2cc(NC(=O)COC3CCCCC3)ccc2C)cc1,17
14,Cc1ccc(NC(=O)CCC2CCCCC2)cc1NC(=O)c1cc[n+]([O-])cc1,7
15,Cc1ccc(NC(=O)CCC2CCCCC2)cc1NC(=O)c1ccc(CO)cc1,44
16,Cc1ccc(NC(=O)CCC2CCCCC2)cc1NC(=O)c1ccccc1O,0
17,Cc1ccc(NC(=O)CCCC2CCCCC2)cc1NC(=O)c1ccc(O)cc1,32
18,Cc1ccc(NC(=O)CCC2CCCCC2)cc1NC(=O)C1CCCCC1,0
19,Cc1ccc(NC(=O)CCC2CCCCC2)cc1NCc1ccc(O)cc1,-11
20,Cc1ccc2[nH]c(-c3cc(NC(=O)CCC4CCCCC4)ccc3C)nc2c1,91
21,CC(=O)Oc1ccc(C(=O)Nc2cccc(NC(=O)CCC3CCCCC3)c2)cc1,6

row,SMILES,Activity [%]
1,Cc1ccc(NC(=O)CCC2CCCCC2)cc1NC(=O)c1cccnc1,83
2,Cc1ccc(C(=O)CCCC2CCCCC2)cc1NC(=O)c1ccc(O)cc1,10
3,CCCCCCCCC(=O)Nc1ccc(C)c(NC(=O)c2ccc(O)cc2)c1,-10
4,O=C(CCC1CCCCC1)Nc1ccc(Br)c(NC(=O)c2ccc(O)cc2)c1,6
5,O=C(CCC1CCCCC1)Nc1ccc(Cl)c(NC(=O)c2ccc(O)cc2)c1,8
6,Cc1ccc(NC(=O)CCC2CCCCC2)cc1NC(=O)c1ccc(N)cc1,58
7,Cc1ccc(NC(=O)CCC2CCCCC2)cc1/C=C(\C#N)c1ccc(O)cc1,21
8,COC(=O)c1ccc(C(=O)Nc2cc(NC(=O)CCC3CCCCC3)ccc2C)cc1,3
9,Cc1ccc(NC(=O)CCc2ccccc2)cc1NC(=O)c1ccc(O)cc1,-20
10,Cc1ccc(NC(=O)CCC2CCCCC2)cc1-c1nc2ccccc2[nH]1,45
11,Cc1ccc(NC(=O)CCC2CCCCC2)cc1NC(=O)c1cccc(O)c1,59
12,Cc1ccc(NC(=O)CCC2CCCCC2)cc1NC(=O)c1ccc(O)cc1,80
13,O=C(CCC1CCCCC1)Nc1ccc(F)c(NC(=O)c2ccc(O)cc2)c1,12
14,Cc1ccc(NC(=O)CCC2CCCCC2)cc1/C=C(\C#N)c1cccnc1,126
15,Cc1ccc(NC(=O)CCC2CCCC2)cc1NC(=O)c1ccc(O)cc1,25
16,O=C(CCC1CCCCC1)Nc1ccc(O)c(NC(=O)c2ccc(O)cc2)c1,-3
17,Cc1ccc(NC(=O)CCC2CCCCC2)cc1/C=C(\C#N)c1ccc2c(c1)OCO2,108
18,Cc1ccc(C(=O)NCCC2CCCCC2)cc1NC(=O)c1ccc(O)cc1,75
19,COc1ccc(NC(=O)CCC2CCCCC2)cc1NC(=O)c1ccc(OC(C)=O)cc1,-13
20,Cc1ccc(NC(=O)OCC2CCCCC2)cc1NC(=O)c1ccc(O)cc1,16
